# From PubChem BioAssay
# Calb FLC: affects C. albicans growth with fluconazole. growth inhibition, % (test concentration not listed). AID 1979. C. albicans CaCi-2 (fluconazole-resistant clinical isolate) + fluconazole, Alamar Blue growth, 48 h. 300,000 compounds, 0.57% hits;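 active = growth inhibition above about 58% in most replicates, limit read from the data, passing the limit was not always enough; inconclusive = exactly half the replicates above a set limit; inactive = most replicates below a set limit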;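 note: all wells also contain fluconazole at 8 µg/ml as a sub-toxic cotreatment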
# NALP1 inh: blocks the NALP1 inflammasome reconstituted in yeast; 280,000 compounds, 0.61% hits; S. cerevisiae NALP1/ASC/caspase-1 growth, X-gal OD620, 72 h; AID 2071; inhibition, % at 10 µM; in the data active = inhibition mostly above about 24%, no sharp cut-off; inactive = mostly below about 32%
# ALR H2O2 inh: blocks human ALR sulfhydryl oxidase activity. AID 485317. purified ALR, DTT oxidation, H2O2 HRP-luminol luminescence. P55789. 290,000 compounds, 3.8% hits. inhibition, % (concentration not given with the values);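 active = mean replicate inhibition above about 79%, with every replicate also reaching it, limit read from the data; inconclusive = only one of the two criteria met; inactive = mean below limit and not every replicate reaching it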
# Target sequence (P55789 whole entry, looked up): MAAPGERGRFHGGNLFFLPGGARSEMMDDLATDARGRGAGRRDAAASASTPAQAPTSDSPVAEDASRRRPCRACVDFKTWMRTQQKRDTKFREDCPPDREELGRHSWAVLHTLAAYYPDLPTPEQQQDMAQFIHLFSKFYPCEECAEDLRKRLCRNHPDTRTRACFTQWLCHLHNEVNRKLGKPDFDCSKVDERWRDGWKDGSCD
# NLRP3 yeast inh: inhibitors of NALP3 inflammasome in yeast; Yeast reconstituted NLRP3/ASC/caspase-1, beta-gal luminescence, 24 h; inhibition, % at 10 µM; 330,000 compounds, 0.39% hits;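 active = inhibition of 50% or more; inactive = inhibition below 50%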
# UCH37 DUB inh: blocks the human deubiquitinase UCH37 | 330,000 compounds, 0.33% hits | purified proteasome/UCH37, Ub-AMC cleavage fluorescence | inhibition, % (concentration not given with the values) | Q9Y5K5;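 active = mean inhibition over replicate wells above about 20%, limit read from the data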
#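 system = Proteasome-associated human UCH37 deubiquitinase | amount = 0.15 nM proteasome as dispensed | medium = pH 7.4 Tris-HCl (50 mM) with ovalbumin, ATP-MgCl2, DTT | incubation = 30 min preincubation with enzyme, 25 min cleavage at room temperature | detection = AMC fluorescence 355/460 nm | read-out basis = percent inhibition | controls = no-proteasome and no-compound wells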
# ATG4B inhibitor: ATG4B (human) cysteine protease inhibition; Q9Y4P1; ATG4B cleavage of LC3-PLA2, NBD-HPC fluorescence, 1 h; inhibition, % at 8.33 µM; 340,000 compounds, 0.51% hits; AID 504462; in the data active = inhibition above about 40%
# Target sequence (Q9Y4P1 whole entry, looked up): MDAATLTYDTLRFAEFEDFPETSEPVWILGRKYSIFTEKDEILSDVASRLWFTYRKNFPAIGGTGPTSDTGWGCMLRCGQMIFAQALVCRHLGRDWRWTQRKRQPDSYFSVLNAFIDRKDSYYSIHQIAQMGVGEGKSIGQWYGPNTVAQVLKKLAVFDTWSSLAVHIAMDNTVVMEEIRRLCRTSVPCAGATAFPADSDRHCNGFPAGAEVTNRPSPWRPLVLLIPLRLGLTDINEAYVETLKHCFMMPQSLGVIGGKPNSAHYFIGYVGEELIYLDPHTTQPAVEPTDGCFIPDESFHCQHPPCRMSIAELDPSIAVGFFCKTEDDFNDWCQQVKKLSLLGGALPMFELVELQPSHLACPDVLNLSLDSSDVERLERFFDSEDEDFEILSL
# A number is an active result; n = inactive; u = inconclusive; x = no result shown. Only some compounds are listed: those with a hit (about 4.8% of all), similar ones and a draw of the others.
SMILES,Calb FLC,NALP1 inh,ALR H2O2 inh,NLRP3 yeast inh,UCH37 DUB inh,ATG4B inhibitor
Cc1cccc(N2C(=O)C(O)=C(C(=O)c3cccs3)C2c2ccc(C(C)C)cc2)n1 (centres undefined),n,n,98.0,n,n,n
COc1cc(/C=C2\CC/C(=C\c3cc(OC)c(O)c(OC)c3)C2=O)cc(OC)c1O,x,n,n,n,n,n
Cc1cc(C(=O)N/N=C/c2ccco2)c2ccccc2n1,n,n,n,n,x,n
CNc1sc(C(=O)c2cccs2)c(N)c1-c1nc2ccccc2s1,n,n,n,n,n,n
O=[N+]([O-])c1cccc(CSc2ncnc3ccccc23)c1,n,n,98.7,n,n,n
O=C(O)/C=C/C(=O)c1c(-c2ccccc2)[nH]c2ccccc12,n,n,98,n,n,n
Cc1c(NC(=O)CN2c3ccccc3CC2C)c(=O)n(-c2ccccc2)n1C (centres undefined),n,n,97,n,n,n
NS(=O)(=O)c1ccc(NC(NC(=O)c2cccnc2)C(Cl)(Cl)Cl)cc1 (centres undefined),n,n,n,n,n,n
Cc1cc(C(=O)NN=Cc2ccc(-c3cccc([N+](=O)[O-])c3)o2)n[nH]1,x,x,x,x,n,x
Cc1ccc(NCc2nnc(SCC(=O)Nc3ncc(C)s3)n2Cc2ccco2)c(C)c1,n,n,98,n,n,n
COc1ccc(Cn2c(=O)[nH]c3cc(C(=O)N4CCN(Cc5ccccc5)CC4)ccc3c2=O)cc1,n,27,n,n,n,n
Cn1nnnc1SCC(=O)c1ccc(Br)s1,n,n,n,n,n,n
COc1ccccc1OCCC(=O)N1CCN(c2ccccc2OC)CC1,n,x,82,n,n,n
COc1ccccc1C=NNC(=O)c1ccc(=O)n(C)c1,x,x,x,x,n,x
O=C(COc1ccc(Cl)cc1Cl)NN=Cc1ccccn1,x,x,x,x,n,x
Cc1ccc(NC(=O)C(=O)N2CCCC2)cc1Cl,n,n,n,n,n,n
Cc1ccc2nc(N(CCCN(C)C)C(=O)CCc3ccccc3)sc2c1,n,48,n,x,n,n
Clc1ccc(C=NNc2ccccc2)cc1,x,x,x,x,n,x
CCc1nnc(N2C(=O)c3ccc(Oc4ccc([N+](=O)[O-])cc4)cc3C2=O)s1,n,n,93,n,n,n
O=C(CSc1nnc(CNC(=O)c2c(F)cccc2Cl)o1)Nc1ccc2c(c1)OCO2,n,n,97.1,n,n,n
CCCCN1/C(=C/c2ccc3ccccc3[n+]2CC)Sc2ccccc21,u,n,x,n,n,n
COc1cccc(NC(=S)NNC(=O)Cn2nc(C(F)F)cc2C(F)F)c1,n,n,84,n,n,n
CON=CNC(=O)C1=NOC(CNc2ncc(C(F)(F)F)cc2Cl)C1 (centres undefined),x,x,x,x,n,x
CC1CCCCN1CC(=O)Nc1ccc(N2CCCCCC2)cc1 (centres undefined),n,n,99,n,n,n
COc1ccc(NC(=O)CSc2nnc(Cc3ccccc3)c(=O)n2N)cc1OC,n,x,93.1,n,n,n
SMILES,Calb FLC,NALP1 inh,ALR H2O2 inh,NLRP3 yeast inh,UCH37 DUB inh,ATG4B inhibitor
Cc1cc2[nH]c(=S)[nH]c2cc1C,n,n,99,x,n,n
CC1(C)Cc2nc3sc4c(NCCO)ncnc4c3cc2CS1,n,31,n,n,n,n
CC(=O)Nc1ccc(SCC(=O)NC(=O)c2ccc(S(=O)(=O)N(C)C)cc2)cc1,x,x,98.6,n,n,n
CN(C)/C=C1\C(=O)Nc2ccccc21,n,n,98.9,n,n,n
N#CCSc1nc2cc(C(=O)N3CCC(C(N)=O)CC3)ccc2c2nc3ccccc3n12,n,n,98,n,n,n
c1ccc2c(c1)[nH]c1c(NCC3CCCO3)ncnc12 (centres undefined),n,n,82,n,n,n
CCOc1ccccc1NC(=O)CSc1nc2c(c(=O)n1C)SC(C)C2 (centres undefined),n,x,n,n,n,n
CCCCNC(=O)c1onc(CSc2ccc(F)c(F)c2)c1C(=O)O,n,n,n,n,n,n
Cc1nnsc1C(=O)NNc1c(Cl)cccc1Cl,n,n,98,n,n,n
COc1ccc(C=NNC(=O)c2ccoc2C)cc1OC,x,x,x,x,n,x
C=C(C)C1CC=C(C)C(=NNC(=O)c2ccc(NC(=O)CCC)cc2)C1 (centres undefined),x,x,x,x,n,x
O=C(NN=Cc1ccco1)C1CC1c1ccccc1 (centres undefined),x,x,x,x,n,x
Nc1ccccc1Nc1c(F)c(F)nc(F)c1Cl,n,n,98,n,n,n
CCN(C=Nc1sc2c(c1C#N)CCCCC2)CC,x,x,x,x,n,x
Cc1ccsc1C(=O)NCc1ccccc1Cl,n,n,n,n,n,n
C#CCOCCOCCOCCNc1nc(N2CCN(C(=O)CCCCCCCCCCNC(=O)[C@@H](CCSC)n3cc(CCO)nn3)CC2)nc(N2CCN(C(=O)CCCCCCCCCCNC(=O)[C@H](CCCN=C(N)N)n3cc(C[C@@H](C)CC)nn3)CC2)n1,x,x,n,n,x,46
N=C1C(c2nc(-c3ccc(Cl)cc3)cs2)=C(O)CN1CCCN1CCOCC1,n,n,98,n,n,n
CC1=CC(C)(C)N(C(=O)CCl)c2ccccc21,n,28.0,n,n,n,n
O=C1CC(c2ccccc2)Sc2ccccc2N1 (centres undefined),n,n,94,n,n,n
Cc1cc(C(C#N)c2cccc(Cl)c2)n2ncnc2n1 (centres undefined),96,n,n,n,n,n
CC(=O)Nc1sc(NN=Cc2ccccc2F)nc1-c1cccs1,x,x,x,x,n,x
CN1C(=O)C(O)(CC(=O)/C=C/C=C/c2ccccc2)c2ccccc21 (centres undefined),n,n,90,n,n,n
CC(/C=C1\N=C(SCc2ccccc2Cl)SC1=O)=C\c1ccccc1,n,n,99,n,n,n
C#CCOCCOCCOCCNc1nc(N2CCN(C(=O)CCCCCCCCCCNC(=O)[C@H](CCCCN)n3cc(C)nn3)CC2)nc(N2CCN(C(=O)CCCCCCCCCCNC(=O)[C@@H]([C@H](C)O)n3cc(C)nn3)CC2)n1,x,x,n,n,n,n
N#CCC(=O)NN=Cc1cn(Cc2ccc3ccccc3c2)c2ccccc12,x,x,x,x,n,x
SMILES,Calb FLC,NALP1 inh,ALR H2O2 inh,NLRP3 yeast inh,UCH37 DUB inh,ATG4B inhibitor
Cc1csc(Nc2ccccc2)[n+]1-c1ccccc1,n,n,99,n,n,n
Clc1cccc(C=NNc2nccs2)c1,x,x,x,x,n,x
C/C(C=NNC(=O)c1cc(C(C)C)[nH]n1)=C\c1ccccc1,x,x,x,x,n,x
Oc1ccc(C=Nc2ccccc2-c2nc3ccccc3[nH]2)c(O)c1,n,n,82,n,n,n
O=C(COC(=O)c1ccccc1Nc1ccccc1)NCc1ccccc1,n,n,97.3,n,n,n
Cc1ccc(S(=O)(=O)N2CCN(CC(=O)NN=Cc3ccco3)CC2)cc1,x,x,x,x,n,x
O=C(C1CCCC1)N1CCCC(Nc2ccccc2)C1 (centres undefined),n,n,99,n,n,n
COc1ccccc1N=Cc1c(C)[nH]n(-c2ccc(C)cc2C)c1=O,n,n,n,n,n,n
O=C(Nc1cccc(Cl)c1N1CCOCC1)c1cccs1,n,n,91,n,n,n
O=C(Nc1ccccc1)OCCN1CCN(Cc2ccccc2)CCC1=O,n,n,n,n,n,n
